Hits are enriched below; roughly 3.5% of the tested compounds scored in any of these assays.
RGS4 act – RGS4 potentiators or activators, primary screen, cell-based, HEK293 M3R inducible RGS4, calcium flux; B-score at 10 µM; carbachol calcium flux Fluo4; stronger effect = lower value; AID 463111, 2010; 310,000 compounds, 0.92% hits;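 active = B-score of the integrated calcium signal more than 4 SD below the library mean, with starting fluorescence not abnormally high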;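 note: negative B-score means reduced calcium response which marks RGS4 activation or potentiation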
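Test system: HEK293 cells with stable M3R and inducible RGS4; also added: carbachol at ECmax as muscarinic agonist stimulus; schedule: dye loading 30 min 37 °C, buffer rest 30 min RT; technique: kinetic calcium fluorescence imaging with Fluo4-AM dye, 2 µM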
MrgX1 PAM – positive allosteric modulators of MrgX1, primary screen, HEK293 cells, Fluo-4 calcium flux | B-score at 10 µM | AID 588675, 2011 | FDSS; stronger effect = higher value | 310,000 compounds, 0.63% hits;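 active = plate-corrected calcium response at least 3 library SD above typical, normal starting fluorescence, not activating the receptor alone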;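 note: compound read alongside a low EC10 to EC30 dose of BAM8-22 agonist; peak minus trough fluorescence over baseline measured at the second addition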
Target sequence (Q96LB2 whole entry, looked up): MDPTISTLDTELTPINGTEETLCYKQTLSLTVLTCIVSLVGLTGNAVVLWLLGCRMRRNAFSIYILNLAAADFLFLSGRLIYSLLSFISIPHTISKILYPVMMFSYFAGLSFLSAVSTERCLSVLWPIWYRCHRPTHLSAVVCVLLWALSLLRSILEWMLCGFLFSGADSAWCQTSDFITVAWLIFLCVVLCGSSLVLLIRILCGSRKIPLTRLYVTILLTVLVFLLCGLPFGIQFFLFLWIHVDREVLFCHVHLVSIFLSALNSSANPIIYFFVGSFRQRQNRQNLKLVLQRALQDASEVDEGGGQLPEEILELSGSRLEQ
MrgX1 antagonist – antagonists of human MrgX1 receptor, primary screen, HEK293 cells, Fluo-4 calcium flux; Mas-related G-protein coupled receptor member X1 (Homo sapiens), Q96LB2; AID 588676, 2011; BAM8-22 antagonism; stronger effect = lower value; B-score at 10 µM; 310,000 compounds, 1.3% hits;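 active = calcium-response B-score plate-corrected more than 3 library SD below zero, starting fluorescence within 5 deviations, no agonist response on first addition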;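 note: peak minus trough fluorescence over baseline after final BAM8-22 challenge near maximal dose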
MrgX1 agonist – agonists of human MrgX1 receptor, primary screen, HEK293 cells, Fluo-4 calcium flux | 310,000 compounds, 0.44% hits | B-score at 10 µM | Fluo-4 calcium fluorescence, agonist mode; stronger effect = higher value;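 active = calcium response B-score plate-corrected fluorescence ratio at least 3 library SD, with starting fluorescence B-score inside 5 SD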
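Material: MrgX1-expressing HEK293 cells; input: 15,000 cells per well; doses: test compound given as first of three sequential additions; schedule: overnight plating before 1 h dye loading; technique: Fluo-4 NW calcium-flux fluorescence, kinetic read; evaluation: baseline-normalised fluorescence change ratio, B-scored; control set: plate-wise positive and negative controls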
RGS4 block – RGS4 inhibitors, primary screen, cell-based, HEK293 M3R inducible RGS4, calcium flux. Regulator of G-protein signaling 4 (Homo sapiens), P49798. Fluo-4 calcium flux; stronger effect = higher value; triggered by carbachol at its EC20. B-score at 10 µM. 310,000 compounds, 0.45% hits. AID 463165, 2010;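 active = B-score, a plate-corrected calcium signal, over three deviations above library mean, with baseline fluorescence within five deviations of library mean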;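 note: RGS4 expression induced by doxycycline in cells with stable M3 receptor; B-score is computed from the integrated fluorescence ratio over baseline after carbachol; higher B-score means a larger calcium signal and so more RGS4 inhibition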
MrgX1 ant reconf – MrgX1 receptor antagonists, duplicate retest, confirmation, HEK293 cells, Fluo-4 calcium flux | shares compounds with MrgX1 antagonist | BAM8-22 calcium flux; stronger effect = lower value | remaining BAM8-22 calcium response % of control (stronger effect = lower value), % at 10 µM | 2,300 compounds, 19% hits | AID 602420, 2012;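 active = remaining agonist calcium response no higher than 100% minus 3 SD of agonist-only control wells, with starting fluorescence near control levels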;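 note: agonist BAM8-22 given at a near maximal EC90 to ECmax level; peak minus minimum fluorescence divided by baseline after agonist addition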
HEK293 Ca flux – nonspecific calcium signal in parental HEK293, confirmation, counter-screen for MrgX1 antagonist project, parental HEK293 cells, Fluo-4 calcium flux. 4,000 compounds, 2% hits. Fluo-4 calcium fluorescence, FDSS. AID 624111, 2012. fluorescence ratio F(max-min)/F0 at 10 µM. shares compounds with MrgX1 antagonist;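 active = duplicate-averaged calcium fluorescence ratio at least three times the standard deviation of buffer wells, a nonspecific response in parental cells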
HEK293 Ca counter – calcium response in parental HEK293 cells, primary screen, counter-screen for MrgX1 allosteric activator project, cell-based, Fluo-4 calcium flux, duplicate; shares compounds with MrgX1 antagonist; Fluo-4 fluorescence ratio; stronger effect = higher value; fluorescence ratio F(max-min)/F0 at 10 µM; 4,000 compounds, 0.4% hits;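 active = calcium fluorescence ratio, averaged over duplicates, at least 3 SD of the buffer-well ratio, meaning a nonspecific response in receptor-free cells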;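 note: untransfected parental HEK293 lacking MrgX1 used as counterscreen for MrgX1 allosteric activators; fluorescence change taken during the second addition on a kinetic imager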
HEK293 Ca cntr2 – calcium response in parental HEK293 cells, primary screen, counter-screen for MrgX1 agonist project, cell-based, Fluo-4 calcium flux, duplicate, agonist mode. shares compounds with MrgX1 antagonist. Fluo-4 calcium fluorescence (FDSS); stronger effect = higher value. fluorescence ratio F(max-min)/F0 at 10 µM. 4,000 compounds, 8.7% hits. AID 624115, 2012;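 active = calcium fluorescence ratio at least three times the spread of buffer wells, meaning a non-specific response in parental cells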
An asterisk follows results filed as active; i = inactive; / = not tested or not shown.

SMILES	RGS4 act	MrgX1 PAM	MrgX1 antagonist	MrgX1 agonist	RGS4 block	MrgX1 ant reconf	HEK293 Ca flux	HEK293 Ca counter	HEK293 Ca cntr2
Cc1ccc(C(=O)N/C(=C\c2cccc([N+](=O)[O-])c2)C(=O)Nc2cccc(C(=O)O)c2)cc1	i	i	i	i	i	/	/	/	/
CCC(=O)N1CCN(c2ccc(NC(=O)c3ccco3)cc2Cl)CC1	i	/	/	/	i	/	/	/	/
CCN(CC)CCNC(=O)CNC(=O)c1nn(-c2ccc(OC)c(OC)c2)c(=O)c2ccccc12	i	i	i	i	i	/	/	/	/
Cc1ncc(CO)c(/C=N/NC(=O)c2cc(Br)ccc2O)c1O	i	i	i	i	i	/	/	/	/
Cc1nn2c(NCCN3CCOCC3)c3c(nc2c1-c1ccccc1)CCCC3	i	i	-5.9*	i	i	i	i	i	i
O=C(NCc1cccnc1)c1ccc(S(=O)(=O)N2CCCCCC2)cc1	i	i	i	i	i	/	/	/	/
O=C(NNC(=S)NC(=O)c1sc2ccccc2c1Cl)c1ccc(Cl)cc1	i	i	-18*	i	i	i	i	i	i
CC1CCC2(CC1)NC(=O)N(CC(=O)Nc1ccc(N3CCOCC3)cc1)C2=O (configuration not stated)	i	i	-4.7*	i	i	84%*	i	i	i
COC(=O)CSc1nc2c(c(-c3ccc(C)o3)c1C#N)CCCC2	i	i	-6.9*	i	i	i	i	i	i
COc1ccc(Cl)cc1-n1c(C)ccc1C	i	i	-8.4*	i	i	i	i	i	i
O=C(c1cccc([N+](=O)[O-])c1)N1CCCC(C(=O)N2CCN(c3ccccc3)CC2)C1 (configuration not stated)	i	i	i	i	i	/	/	/	/
CCOC(=O)c1c(NC(=O)c2c(Br)cnn2CC)sc(C)c1C	i	i	-7.1*	i	i	i	i	i	i
CCN(CC)S(=O)(=O)c1ccc(N2CCN(S(=O)(=O)c3ccccc3)CC2)nc1	i	/	/	/	i	/	/	/	/
O=S(=O)(c1ccccc1Cl)N1CCC(O)(c2ccc3c(c2)OCO3)CC1	i	i	-4.9*	i	i	i	i	i	i
CCOc1ccc(S(=O)(=O)N2CCN(CC(O)COc3cccc([N+](=O)[O-])c3)CC2)cc1 (configuration not stated)	i	i	i	i	i	/	/	/	/
CCNc1nc(NCC)n2c(SCC(=O)Nc3ccccc3C(F)(F)F)nnc2n1	i	i	i	i	i	/	/	/	/
CCCn1c(=N)n(CC(=O)c2cccs2)c2ccccc21	i	i	-4.6*	i	i	i	i	i	i
